In brackets after ≈: the same amount, converted by molar mass.
Experiments:
C. neoformans mpk1Δ = experiment: MIC against the congenic mpk1Δ strain; assay type: cell-based, Cryptococcus neoformans; settings: 30 °C
Outline: (§1)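 MIC was determined by the CLSI-approved method, read at a 72 h end point. Congenic CM108 and mpk1Δ strains came from the Fungal Genetics Stock Center. CM108 was tested at 30 and 37 °C and mpk1Δ at 30 °C.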

[1] = Stability in human plasma; assay type: in vitro ADME; settings: after 5 h of incubation
HEK293 cells = experiment: Mammalian cell cytotoxicity; assay type: cell-based, human; settings: higher concentrations not tested
[2] = Stability in mouse plasma; assay type: in vitro ADME; settings: after 5 h of incubation
[3] = test system: C. neoformans strain CM108; experiment: MIC at 30 and 37 °C with strain CM108; assay type: cell-based; settings: Cryptococcus neoformans
Outline: as §1

C. neoformans [4] = experiment: Alamar blue viability assay with and without 1 M sorbitol; assay type: cell-based, Cryptococcus neoformans
Outline: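 C. neoformans was grown overnight in YPD at 30 °C and seeded at 1.5 × 10^4 cells/mL into a dilution series of test compound, in synthetic complete medium with or without 1 M sorbitol. Plates ran 24 h at 37 °C, then Alamar blue (1:10) was added for 2 h at 37 °C. Fluorescence (Ex 544/Em 590) was compared to DMSO wells, and IC50 was obtained by curve fitting.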

C. neoformans H99 cells = experiment: Checkerboard assay of interaction with caspofungin; assay type: cell-based, Cryptococcus neoformans
[5] = test system: protein kinase C 1 (Pkc1); experiment: Cellular protein kinase C activity; assay type: biochemical, C. neoformans; settings: cell lysates
Outline: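 Cells were grown overnight in YPD at 30 °C, washed three times in DPBS, adjusted to 1 × 10^7 cells/mL and lysed with glass beads in kit extraction buffer. Equal total protein plus a dilution series of test compound went into each reaction with a fluorescent Pkc1-specific substrate for 30 min. Products were separated on agarose gel, quantified by densitometry and expressed as % of DMSO reactions. Staurosporine served as reference inhibitor.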

C. neoformans [6] = settings: cited from earlier work
[7] = test system: Rlm1-lacZ reporter of CWIP activity; experiment: Rlm1-lacZ cell wall integrity pathway; assay type: cell-based, S. cerevisiae; settings: exposure of cells harboring the reporter plasmid
Outline: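 S. cerevisiae CRY2 (W303 background) carried a plasmid with lacZ driven by two consensus Rlm1 binding sites. Cells were grown overnight in SC lacking uracil at 30 °C, diluted to 0.1 OD600 in YPD and grown to 0.4. They were dispensed at 0.05 OD600, and test compound was pinned in. Plates stood 4 h at room temperature before Gal-Screen luminescence read-out against solvent wells. Values are the mean of three replicates.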

Mpk1 phosphorylation = experiment: Western blot of Mpk1 phosphorylation in C. neoformans; assay type: cell-based; settings: exponential phase cells, MPK1-FLAG strain

Question: Which “activity against strain from which MPK1 has been deleted” value (C. neoformans mpk1Δ) does the source give for Cc1ccc(C(C)C)c(OCCn2c(S)nc3ccccc32)c1 [Compound 1, 1-(2-(2-isopropyl-5-methylphenoxy)ethyl)-1H-benzo[d]imidazole-2(3H)-thione] here?
Answer: active

Question: And the “remaining intact in plasma” value [1]?
Answer: 100%

Question: And the “concentration up to which nontoxic” value (HEK293 cells)?
Answer: ≥ 80 µM

Question: And the “remaining intact in plasma” value [2]?
Answer: 100%

Question: What about the MIC ([3]; CM108, 30 °C) of the same molecule?
Answer: 16 µg/mL (≈ 49 µM)

Question: And the MIC ([3]; CM108, 37 °C)?
Answer: 8 µg/mL (≈ 24.5 µM)

Question: What about the “sorbitol suppression of anticryptococcal activity” value (C. neoformans [4]) of the same molecule?
Answer: sorbitol-suppressable

Question: And the “fractional inhibitory concentration index (FICI)” value (C. neoformans H99 cells; combination of 1 with caspofungin, 1 at 2-fold below its MIC)?
Answer: 0.625

Question: And the “reduction of the concentration of caspofungin needed to inhibit C. neoformans” value (C. neoformans H99 cells; subinhibitory concentrations of 1)?
Answer: 8 fold

Question: And the “protein kinase C activity as percentage of DMSO-treated samples” value ([5]; concentrations as high as 10-fold above its MIC)?
Answer: 91 ± 3%

Question: With CCN(CC)CCOc1ccc(C(=C(Cl)c2ccccc2)c2ccccc2)cc1 [clomiphene] as the molecule, how does the “AK signal / cell lysis” value (C. neoformans [6]; positive control of the screen) read?
Answer: strong AK signal

Question: With OC(Cn1cncn1)(Cn1cncn1)c1ccc(F)cc1F [fluconazole] as the molecule, how does the “AK activity compared to solvent controls” value (C. neoformans [6]) read?
Answer: no increase

Question: Which “reduction in Pkc1 activity” value ([5]; data not shown) does the source give for CN[C@@H]1C[C@H]2O[C@@](C)([C@@H]1OC)n1c3ccccc3c3c4c(c5c6ccccc6n2c5c31)C(=O)NC4 [staurosporine, reference compound] here?
Answer: 25%

Question: For O=S(=O)(O)c1cc(Nc2nc(Nc3ccccc3)nc(N(CCO)CCO)n2)ccc1/C=C/c1ccc(Nc2nc(Nc3ccccc3)nc(N(CCO)CCO)n2)cc1S(=O)(=O)O [Calcofluor white], which “increase in β-galactosidase activity” value [7] is on record?
Answer: 5 fold

Question: What about the “Mpk1 phosphorylation caused by the agent alone” value (Mpk1 phosphorylation) of the same molecule?
Answer: induced phosphorylation of Mpk1
